Most compounds without a hit are left out; they make up all but 2.8% or so of the library.
NPY1 pot ag: human NPY-Y1 potentiation or agonism, primary screen. P25929. NPY-Y1 expressing cells, potentiator/agonist activation. activation, % at 3.6 µM. 0.37% of 220,000 active; in the data active = activation above about 33%, passing the limit was not always enough;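 also: cells stimulated with NPY at EC10 then isoproterenol at EC100; 0% = low agonist plus stimulus and 100% = saturating agonist plus stimulus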
Measles CPE: protection of cells from measles virus. Measles virus-infected cells, CPE protection, absorbance. protection (pct of control), % at 4 µM. 1.5% of 140,000 active; in the data active = protection mostly above about 24%, no sharp cut-off; inactive = mostly below about 26%
NPY-Y2 antag: antagonists of human neuropeptide Y receptor Y2; 0.99% of 140,000 active; NPY-Y2 expressing cells, antagonist mode; P49146; inhibition, % at 2.7 µM;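 also: 0% = vehicle with agonist challenge and 100% = reference antagonist with challenge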
Target sequence (P49146 whole entry, looked up): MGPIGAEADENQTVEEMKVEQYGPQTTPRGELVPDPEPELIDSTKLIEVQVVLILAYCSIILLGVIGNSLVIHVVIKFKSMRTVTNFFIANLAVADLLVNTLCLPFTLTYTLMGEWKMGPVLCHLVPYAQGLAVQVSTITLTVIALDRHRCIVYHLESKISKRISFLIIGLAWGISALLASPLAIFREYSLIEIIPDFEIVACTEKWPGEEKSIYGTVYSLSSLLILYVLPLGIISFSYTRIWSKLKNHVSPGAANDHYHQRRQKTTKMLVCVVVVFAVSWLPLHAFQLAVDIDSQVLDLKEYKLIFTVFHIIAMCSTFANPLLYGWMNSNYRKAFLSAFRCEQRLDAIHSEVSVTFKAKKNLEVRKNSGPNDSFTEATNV
NPY-Y2 PAM-ag: potentiates or activates human NPY-Y2 receptor | P49146 | cells expressing NPY-Y2, potentiator/agonist read-out | activation, % at 3.6 µM | 0.45% of 220,000 active | AID 1359; in the data active = activation above about 27%;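 also: cells stimulated with NPY near EC25 plus isoproterenol at EC100; 0% = vehicle plus submaximal agonist and 100% = vehicle plus saturating agonist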
Rad51 HR inh: blocks human Rad51 in homologous recombination | Q06609 | hRad51 DNA strand exchange, fluorescence dequenching | inhibition, % at 10 µM | 0.085% of 200,000 active;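 active = inhibition above 40% at the single screening dose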;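 also: 0% = DMSO control wells and 100% = blanks with heterologous ssDNA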
Target sequence (Q06609 whole entry, looked up): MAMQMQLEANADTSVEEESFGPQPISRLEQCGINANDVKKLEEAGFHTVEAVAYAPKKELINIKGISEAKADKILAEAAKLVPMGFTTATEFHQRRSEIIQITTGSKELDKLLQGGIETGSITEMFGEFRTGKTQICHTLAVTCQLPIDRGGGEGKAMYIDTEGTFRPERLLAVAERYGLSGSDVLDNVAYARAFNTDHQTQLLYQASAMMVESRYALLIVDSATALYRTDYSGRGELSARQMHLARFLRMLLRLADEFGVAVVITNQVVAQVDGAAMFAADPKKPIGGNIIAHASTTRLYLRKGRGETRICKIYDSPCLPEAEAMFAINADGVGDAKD
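Read-out basis: percent inhibition relative to plate controls and blanks / Assay system: human Rad51 nucleoprotein filaments preassembled on unlabelled ssDNA / Timing: filaments 15 min 37 °C, then compound 30 min / Control set: per-plate controls and blanks / Technique: fluorescence dequenching at 485/520 nm / Compound: 10 µM final, single point / Also added: Fluorescein- and BHQ1-tagged 47-mer duplex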
NPY-Y1 antag: NPY-Y1 (human) receptor antagonism. P25929. HEK293-CNG Y1 cells, membrane potential fluorescence; NPY at EC95, then isoproterenol. inhibition, % at 3.6 µM. 1% of 200,000 active. AID 1040;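 active = inhibition above the campaign mean inhibition of all tested compounds plus 3 SD, cut at about 20% in these data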;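 also: 0% = DMSO wells given NPY plus isoproterenol and 100% = isoproterenol alone without NPY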
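Assay system: HEK293 cells with Y1 receptor plus CNG channel | Probe or stimulus: NPY (25 nM), isoproterenol (1 µM), Ro 20-1724 (25 µM) | Timing: Compound incubation 1 h at room temperature, readout 45 min post-stimulation | Measured by: Membrane-potential fluorescent dye readout | Benchmarks: High control isoproterenol alone, low control NPY with isoproterenol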
NPY1 antag conf: human NPY-Y1 antagonism, confirmation | shares compounds with NPY-Y1 antag | HEK293-CNG NPY-Y1, membrane potential fluorescence, cAMP; NPY challenge against isoproterenol-raised cAMP | inhibition, % at 3.6 µM | 21% of 1,200 active | AID 1254; in the data active = inhibition above about 20%;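 also: 0% = vehicle with agonist plus stimulus and 100% = stimulus alone without agonist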
NPY-Y2 antag ct: antagonizes human NPY-Y2, counter-screen to NPY-Y1 antagonists. shares compounds with NPY-Y1 antag. 28% of 1,200 active. HEK293 NPY-Y2 CNG membrane potential fluorescence, antagonism; cells given NPY, then isoproterenol. inhibition, % at 3.6 µM;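 also: 0% = DMSO with agonist challenge and 100% = reference antagonist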
* marks the source's active call; other numbers are inactive results; ! = not active in a repeat. Rule as the data show it, unless noted: active = inhibition above about 17%; inactive = the rest.

For COCCn1c(=S)[nH]c2cc(C(=O)NCC3CCCO3)ccc2c1=O (centres undefined) the results were NPY1 pot ag 9.8, Measles CPE 5.8, NPY-Y2 antag -0.5, NPY-Y2 PAM-ag 14.5, Rad51 HR inh -17.8 and NPY-Y1 antag -3.4.
Screening Cn1c(-c2ccc3c(c2)OCO3)cnc1NCc1cccc(Cl)c1 returned NPY1 pot ag -6.5, Measles CPE 7.7, NPY-Y2 antag 9.6, NPY-Y2 PAM-ag -18.1, Rad51 HR inh 0.1, NPY-Y1 antag 33.6*, NPY1 antag conf 11.9 and NPY-Y2 antag ct 11.5.
`Cc1ccc(C)c(NS(=O)(=O)c2ccc3c(c2)Cc2cc(S(=O)(=O)Nc4cc(C)ccc4C)ccc2-3)c1` gave NPY1 pot ag 5.5, Measles CPE 12.0, NPY-Y2 antag -0.2, NPY-Y2 PAM-ag 13.8, Rad51 HR inh 2.4 and NPY-Y1 antag -1.4.
O=C(Nc1ccccc1C(=O)N/N=C/c1ccncc1)c1ccccc1 was read as NPY1 pot ag 11.4, NPY-Y2 PAM-ag -10.4, Rad51 HR inh 24.1 and NPY-Y1 antag 0.9.
COc1ccc(-n2c(Cc3cc(=O)[nH]c(=O)[nH]3)nnc2SCc2ccccc2)cc1 was read as NPY1 pot ag -1.4, Measles CPE 16.4, NPY-Y2 antag -0.4, NPY-Y2 PAM-ag -6.8, Rad51 HR inh 1.8 and NPY-Y1 antag 2.5.
Cc1ccc(-n2ncc(C(=O)N3CCc4ccccc4C3)c2NC(=O)c2ccco2)cc1C was read as NPY1 pot ag -40.7, Measles CPE 8.9, NPY-Y2 antag 10.3, NPY-Y2 PAM-ag -7.8, Rad51 HR inh -5.2, NPY-Y1 antag 21.7*, NPY1 antag conf 2.2 and NPY-Y2 antag ct 8.5.
`COc1ccc(OC)c(Nc2cc(-c3ccccc3)nc(N)n2)c1` gave NPY1 pot ag -32.5, Measles CPE 6.5, NPY-Y2 antag 7.0, NPY-Y2 PAM-ag -7.2, Rad51 HR inh -0.3, NPY-Y1 antag 42.2*, NPY1 antag conf 2.2 and NPY-Y2 antag ct 13.2.
Screening Cc1ccc(Cn2c(=N)c(C(=O)NCc3ccco3)cc3c(=O)n4ccccc4nc32)cc1 returned NPY1 pot ag 14.5, Measles CPE 6.5, NPY-Y2 antag 10.2, NPY-Y2 PAM-ag -2.6, NPY-Y1 antag 36.1*, NPY1 antag conf 9.2 and NPY-Y2 antag ct 9.2.
`CCOc1ncccc1C(=O)OCC(=O)Nc1ccc(C(N)=O)cc1` gave NPY1 pot ag -6.8, NPY-Y2 PAM-ag -3.8 and Rad51 HR inh -14.6.
FC(F)(F)COc1nc(OCC(F)(F)F)nc(N2CCN(c3ccccc3)CC2)n1 was read as NPY1 pot ag -12.8, Measles CPE 3.7, NPY-Y2 antag 8.6, NPY-Y2 PAM-ag -10.4, Rad51 HR inh -3.9, NPY-Y1 antag 28.2*, NPY1 antag conf 9.4 and NPY-Y2 antag ct 8.0.
For Cc1ccc(Nc2nc(N)nc(-c3oc4ccccc4c3C)n2)cc1 the results were NPY1 pot ag -19.2, NPY-Y2 PAM-ag -30.4, NPY-Y1 antag 24.5*, NPY1 antag conf 5.5 and NPY-Y2 antag ct 29.9*.
Cc1ccc(C2C(C(=O)c3cccs3)=C(O)C(=O)N2c2nnc(C)s2)cc1 (centres undefined) was read as NPY1 pot ag -1.6, NPY-Y2 PAM-ag -15.8, NPY-Y1 antag 27.2*, NPY1 antag conf 30.5* and NPY-Y2 antag ct 20.7*.
For N[C@@H](Cc1cc(I)c(Oc2ccc(O)c(I)c2)c(I)c1)C(=O)O the results were NPY1 pot ag 12.2, Measles CPE 13.7, NPY-Y2 antag 4.2, NPY-Y2 PAM-ag 8.8, Rad51 HR inh 2.6, NPY-Y1 antag 58.8*!, NPY1 antag conf -2.7 and NPY-Y2 antag ct 1.9.
CCOC(=O)C(NS(=O)(=O)c1ccccc1)(C(F)(F)F)P(=O)(OCC(C)C)OCC(C)C (centres undefined) was read as NPY1 pot ag -36.2, Measles CPE 10.9, NPY-Y2 antag 2.2, NPY-Y2 PAM-ag -4.5, Rad51 HR inh 3.2 and NPY-Y1 antag 3.2.
`Cc1cccc(NC(=O)CSc2nc3ccccc3c3nc(CCc4c(C)n[nH]c4C)nn23)c1` gave NPY1 pot ag -13.8, Measles CPE 3.3, NPY-Y2 antag 1.1, NPY-Y2 PAM-ag 4.4, Rad51 HR inh 2.2 and NPY-Y1 antag -1.6.
CCCCC(=O)Nc1cc(Cl)ccc1C(=O)O was read as NPY1 pot ag -16.3, NPY-Y2 PAM-ag -22.5, Rad51 HR inh -3.9 and NPY-Y1 antag 3.0.
For C=CCc1ccccc1OCCSc1nc2ccc([N+](=O)[O-])cc2s1 the results were NPY1 pot ag 2.2, Measles CPE 14.8, NPY-Y2 antag 10.6, NPY-Y2 PAM-ag -2.4, Rad51 HR inh -4.8, NPY-Y1 antag 20.9*, NPY1 antag conf 16.2 and NPY-Y2 antag ct 15.8.
Screening CC1(C)C(CSc2nc3ccccc3[nH]2)C1(Cl)Cl (centres undefined) returned NPY1 pot ag -45.8, NPY-Y2 PAM-ag -82.0, NPY-Y1 antag 91.8*, NPY1 antag conf 90.0* and NPY-Y2 antag ct 110.4*.
`CC(=O)Nc1nnc(-c2c(-c3c(Cl)cccc3Cl)noc2C)o1` gave NPY1 pot ag 11.4, NPY-Y2 PAM-ag 3.6 and Rad51 HR inh 3.8.
COc1ccc(-n2cc(CNC3CCN(C)CC3)c(-c3cccc(F)c3)n2)cc1 was read as NPY1 pot ag -19.8, NPY-Y2 PAM-ag -40.6, NPY-Y1 antag 21.9*, NPY1 antag conf 17.1 and NPY-Y2 antag ct 23.8*.
For COC(=O)Cc1c(C)[nH]n(-c2cc(Cl)cc(Cl)c2)c1=O the results were NPY1 pot ag 11.7, NPY-Y2 PAM-ag 11.5, Rad51 HR inh 3.8 and NPY-Y1 antag -0.7.
For C=CCn1c(SCc2c(C)noc2C)nc2cc(C(=O)O)ccc2c1=O the results were NPY1 pot ag 15.5, Measles CPE 32.3, NPY-Y2 antag 5.5, NPY-Y2 PAM-ag -0.4, Rad51 HR inh -5.9 and NPY-Y1 antag 3.0.
C=CCN(C(=O)CSc1nc2c(sc3ccccc32)c(=O)n1CCN(CC)CC)c1ccccc1 was read as NPY1 pot ag -16.9, NPY-Y2 PAM-ag -8.7, NPY-Y1 antag 23.2*, NPY1 antag conf 43.8* and NPY-Y2 antag ct 64.9*.
Screening O=C(Cc1ccc(Cl)cc1)NCCCn1ccnc1 returned NPY1 pot ag -10.6, Measles CPE 15.0, NPY-Y2 antag 2.4, NPY-Y2 PAM-ag -0.4, Rad51 HR inh -1.6 and NPY-Y1 antag 1.2.

Compound activity from PubChem.
